# From ChEMBL document CHEMBL3596093, “Synthesis and antimicrobial evaluation of 5-aryl-1,2,4-triazole-3-thione derivatives containing a rhodanine moiety” (2015)
# Legend:
# [1] = tested on: Staphylococcus aureus; assay: Bactericidal activity against quinolone-resistant Staphylococcus aureus CCARM 3505 after 24 hrs by agar plate method; assay type: functional; conditions: CCARM 3505, 24 h
# In short: (§1)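 5 µL from each well without visible growth plated on fresh Mueller-Hinton agar, then 37 °C for a further 24 h. MBC is the lowest concentration giving no visible colonies. Run in triplicate.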
# [2] = tested on: Escherichia coli; assay: Antibacterial activity against Escherichia coli KCTC 1924 after 24 hrs by two-fold serial dilution method; assay type: functional; conditions: KCTC 1924, 24 h
# In short: (§2)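 Strains grown to mid-log phase in Mueller-Hinton broth, then diluted 1000-fold in the same broth to about 10^5 CFU/mL. Compounds were made up as DMSO stocks and two-fold serially diluted from a final top concentration of 64 µg/mL. Incubation was 37 °C for 24 h. Growth was read as absorbance at 630 nm on a microplate reader. MIC assays were run in triplicate.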
# [3] = tested on: Pseudomonas aeruginosa; assay: Antibacterial activity against Pseudomonas aeruginosa 2004 after 24 hrs by two-fold serial dilution method; assay type: functional; conditions: Pseudomonas aeruginosa, 2004, 24 h; in short: as §2
# [4] = tested on: Staphylococcus aureus; assay: Antibacterial activity against methicillin-resistant Staphylococcus aureus CCARM 3167 after 24 hrs by two-fold serial dilution method; assay type: functional; conditions: CCARM 3167, 24 h
# In short: (§3)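 Broth microdilution MIC. Bacteria grown to mid-log phase in Mueller-Hinton broth, diluted 1000-fold, about 10^5 CFU/mL. Compounds from DMSO stocks, two-fold serial dilution from a final 64 µg/mL. Incubation at 37 °C for 24 h. Growth read as absorbance at 630 nm on a microplate reader. Run in triplicate.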
# [5] = tested on: Candida albicans; assay: Antifungal activity against Candida albicans 7535 after 24 hrs by two-fold serial dilution method; assay type: functional; conditions: Candida albicans, 7535, 24 h
# [6] = tested on: Staphylococcus aureus; assay: Bactericidal activity against quinolone-resistant Staphylococcus aureus CCARM 3519 after 24 hrs by agar plate method; assay type: functional; conditions: CCARM 3519, 24 h; in short: as §1
# [7] = tested on: Staphylococcus aureus; assay: Ratio of MBC to MIC for Staphylococcus aureus KCTC 503; assay type: functional
# In short: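 The ratio divides MBC by MIC for the same strain. MIC comes from two-fold broth microdilution in Mueller-Hinton broth (about 10^5 CFU/mL, 37 °C, 24 h, absorbance at 630 nm). MBC comes from subculturing 5 µL from clear wells onto Mueller-Hinton agar for another 24 h at 37 °C, taken as the lowest concentration with no colonies.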
# [8] = tested on: Staphylococcus aureus; assay: Antibacterial activity against quinolone-resistant Staphylococcus aureus CCARM 3519 after 24 hrs by two-fold serial dilution method; assay type: functional; conditions: CCARM 3519, 24 h; in short: as §3
# [9] = tested on: Staphylococcus aureus; assay: Antibacterial activity against Staphylococcus aureus RN4220 after 24 hrs by two-fold serial dilution method; assay type: functional; conditions: RN4220, 24 h; in short: as §3
# [10] = tested on: Staphylococcus aureus; assay: Antibacterial activity against Staphylococcus aureus KCTC 503 after 24 hrs by two-fold serial dilution method; assay type: functional; conditions: KCTC 503, 24 h; in short: as §2
# [11] = tested on: Salmonella typhimurium; assay: Antibacterial activity against Salmonella typhimurium 2421 after 24 hrs by two-fold serial dilution method; assay type: functional, Salmonella enterica subsp. enterica serovar Typhimurium; conditions: Salmonella enterica, 2421, 24 h; in short: as §2
# [12] = tested on: Staphylococcus aureus; assay: Bactericidal activity against methicillin-resistant Staphylococcus aureus CCARM 3167 after 24 hrs by agar plate method; assay type: functional; conditions: CCARM 3167, 24 h; in short: as §1
# [13] = tested on: Staphylococcus aureus; assay: Antibacterial activity against methicillin-resistant Staphylococcus aureus CCARM 3506 after 24 hrs by two-fold serial dilution method; assay type: functional; conditions: CCARM 3506, 24 h; in short: as §3
# [14] = tested on: Staphylococcus aureus; assay: Antibacterial activity against quinolone-resistant Staphylococcus aureus CCARM 3505 after 24 hrs by two-fold serial dilution method; assay type: functional; conditions: CCARM 3505, 24 h; in short: as §3
# [15] = tested on: Streptococcus mutans; assay: Bactericidal activity against Streptococcus mutans 3065 after 24 hrs by agar plate method; assay type: functional; conditions: Streptococcus mutans, 3065, 24 h
# In short: (§4)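 Samples of 5 µL from MIC wells with no visible growth were plated onto fresh Mueller-Hinton agar and incubated a further 24 h at 37 °C. MBC is the lowest concentration giving no visible colony growth on the agar. Assays were run in triplicate.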
# [16] = tested on: Streptococcus mutans; assay: Antibacterial activity against Streptococcus mutans 3065 after 24 hrs by two-fold serial dilution method; assay type: functional; conditions: Streptococcus mutans, 3065, 24 h; in short: as §2
# [17] = tested on: Escherichia coli; assay: Antibacterial activity against Escherichia coli CCARM 1356 after 24 hrs by two-fold serial dilution method; assay type: functional; conditions: CCARM 1356, 24 h; in short: as §2
# [18] = tested on: Staphylococcus aureus; assay: Antibacterial activity against Staphylococcus aureus KCTC 209 after 24 hrs by two-fold serial dilution method; assay type: functional; conditions: KCTC 209, 24 h; in short: as §2
# [19] = tested on: Staphylococcus aureus; assay: Bactericidal activity against methicillin-resistant Staphylococcus aureus CCARM 3506 after 24 hrs by agar plate method; assay type: functional; conditions: CCARM 3506, 24 h; in short: as §1
# [20] = tested on: Pseudomonas aeruginosa; assay: Antibacterial activity against Pseudomonas aeruginosa 2742 after 24 hrs by two-fold serial dilution method; assay type: functional; conditions: Pseudomonas aeruginosa, 2742, 24 h; in short: as §2
# [21] = tested on: Staphylococcus aureus; assay: Bactericidal activity against Staphylococcus aureus KCTC 503 after 24 hrs by agar plate method; assay type: functional; conditions: KCTC 503, 24 h; in short: as §1
# [22] = tested on: Staphylococcus aureus; assay: Bactericidal activity against Staphylococcus aureus RN4220 after 24 hrs by agar plate method; assay type: functional; conditions: RN4220, 24 h; in short: as §4
# [23] = tested on: Escherichia coli; assay: Bactericidal activity against Escherichia coli KCTC 1924 after 24 hrs by agar plate method; assay type: functional; conditions: KCTC 1924, 24 h; in short: as §4
Compound,MBC [1],MIC [2],MIC [3],MIC [4],MIC [5],MBC [6],MIC [8],MIC [9],MIC [10],MIC [11],MBC [12],MIC [13],MIC [14],MIC [16],MIC [17],MIC [18],MBC [19],MIC [20],MBC [21],MBC [22],also measured
Cc1ccc(-c2n[nH]c(=S)n2/N=C/c2ccc(/C=C3\SC(=S)N([C@@H](Cc4ccccc4)C(=O)O)C3=O)cc2)cc1,128 µg/mL,> 128 µg/mL,> 128 µg/mL,8 µg/mL,> 64 µg/mL,> 128 µg/mL,16 µg/mL,8 µg/mL,64 µg/mL,> 128 µg/mL,64 µg/mL,16 µg/mL,16 µg/mL,64 µg/mL,> 128 µg/mL,> 64 µg/mL,128 µg/mL,> 128 µg/mL,64 µg/mL,8 µg/mL,Ratio [7]: <=4; MBC [15]: > 256 µg/mL
O=C(O)[C@H](Cc1ccccc1)N1C(=O)/C(=C/c2ccc(/C=N/n3c(-c4ccc(Br)cc4)n[nH]c3=S)cc2)SC1=S,32 µg/mL,> 128 µg/mL,> 128 µg/mL,8 µg/mL,> 64 µg/mL,64 µg/mL,8 µg/mL,8 µg/mL,8 µg/mL,> 128 µg/mL,32 µg/mL,16 µg/mL,8 µg/mL,16 µg/mL,> 128 µg/mL,> 64 µg/mL,128 µg/mL,> 128 µg/mL,32 µg/mL,64 µg/mL,Ratio [7]: <=4; MBC [15]: 64 µg/mL
O=C(O)[C@H](Cc1ccccc1)N1C(=O)/C(=C/c2ccc(/C=N/n3c(-c4ccc(F)cc4)n[nH]c3=S)cc2)SC1=S,128 µg/mL,> 128 µg/mL,> 128 µg/mL,16 µg/mL,> 64 µg/mL,128 µg/mL,16 µg/mL,16 µg/mL,32 µg/mL,> 128 µg/mL,128 µg/mL,64 µg/mL,16 µg/mL,64 µg/mL,> 128 µg/mL,> 64 µg/mL,> 256 µg/mL,> 128 µg/mL,128 µg/mL,128 µg/mL,Ratio [7]: <=4; MBC [15]: 256 µg/mL
Cc1cccc(-c2n[nH]c(=S)n2/N=C/c2ccc(/C=C3\SC(=S)N(CC(=O)O)C3=O)cc2)c1,> 256 µg/mL,32 µg/mL,> 128 µg/mL,64 µg/mL,> 64 µg/mL,> 256 µg/mL,64 µg/mL,> 64 µg/mL,64 µg/mL,> 128 µg/mL,> 256 µg/mL,> 64 µg/mL,64 µg/mL,> 64 µg/mL,> 128 µg/mL,> 64 µg/mL,–,> 128 µg/mL,> 256 µg/mL,–,MBC [23]: > 256 µg/mL
Cc1ccc(-c2n[nH]c(=S)n2/N=C/c2ccc(/C=C3\SC(=S)N(CC(=O)O)C3=O)cc2)cc1,–,> 128 µg/mL,> 128 µg/mL,> 64 µg/mL,> 64 µg/mL,> 128 µg/mL,16 µg/mL,> 64 µg/mL,> 64 µg/mL,> 128 µg/mL,–,> 64 µg/mL,> 64 µg/mL,> 64 µg/mL,> 128 µg/mL,> 64 µg/mL,–,> 128 µg/mL,–,–,–
Cc1cccc(-c2n[nH]c(=S)n2/N=C/c2ccc(/C=C3\SC(=S)NC3=O)cc2)c1,> 256 µg/mL,32 µg/mL,> 128 µg/mL,64 µg/mL,> 64 µg/mL,> 256 µg/mL,32 µg/mL,32 µg/mL,32 µg/mL,> 128 µg/mL,> 256 µg/mL,32 µg/mL,32 µg/mL,> 64 µg/mL,> 128 µg/mL,> 64 µg/mL,> 256 µg/mL,> 128 µg/mL,> 256 µg/mL,> 256 µg/mL,MBC [23]: 256 µg/mL
O=C1NC(=S)S/C1=C\c1ccc(/C=N/n2c(-c3ccc(Br)cc3)n[nH]c2=S)cc1,–,64 µg/mL,> 128 µg/mL,> 64 µg/mL,> 64 µg/mL,–,> 64 µg/mL,> 64 µg/mL,> 64 µg/mL,> 128 µg/mL,–,> 64 µg/mL,> 64 µg/mL,> 64 µg/mL,> 128 µg/mL,> 64 µg/mL,–,> 128 µg/mL,–,–,MBC [23]: > 256 µg/mL
